INS promoter act – activators of insulin promoter-driven GFP, primary screen, imaging, TRM-6 cells (human fetal islet line), eGFP reporter, cell count | plate-scaled: unstimulated 0, stimulated control 100 | 0.81% of 130,000 active | activation, % at 2 µM | AID 1296, 2008;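 active = activation at 2 µM above a set limit, confirmed on inspection of the cell images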;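 note: share of cells whose green reporter signal exceeds an intensity cutoff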
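Material: TRM-6 insulin promoter–eGFP reporter cells. Buffer or medium: Low-glucose (5.5 mM) medium with tamoxifen. Probe or stimulus: tamoxifen at 0.75 µM added at seeding for reporter induction. Times: tamoxifen pre-incubation 15 h overnight, then compound exposure 48 h at 37 °C. Detection: high-content imaging of fixed cells with Hoechst nuclear stain.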
Active calls of the source: *. The sample as a whole holds a higher share of hits than the screen did.

Screening COC(=O)[C@H]1C[C@@H]1[C@H](NC(=O)c1cnccn1)c1ccccc1 returned INS promoter act 0.
`Cc1c(Cl)cccc1NC(=O)CSCC(N)=O` gave INS promoter act 208.
`Cn1c(=N)n(CC(=O)O)c2ccccc21` gave INS promoter act 0.
For O=C(CSc1ccc(-c2cccc([N+](=O)[O-])c2)nn1)NCc1ccccc1 the results were INS promoter act 266*.
Screening Cc1ccc(S(=O)(=O)Oc2ccccc2/C=N/NC(N)=S)cc1 returned INS promoter act 103*.
Screening Cn1cccc1C(=O)OCC(=O)c1cc2ccccc2o1 returned INS promoter act 185*.
For CCOC(=O)CC(NC(=O)Cn1nnc(-c2ccccc2)n1)c1ccc(OC)cc1 (configuration not stated) the results were INS promoter act -6.
Screening COc1ccc(NC(=O)CC2C(=O)N(c3ccc(OC)cc3)C(=O)N2CCc2cccs2)cc1 (configuration not stated) returned INS promoter act 6.
N=C1N(/N=C/c2ccccc2)C(=Nc2ccccc2)C(=S)N1c1ccccc1 was read as INS promoter act 276.
CC1C2=C(CC(C)(C)CC2=O)NC2=C1C(=O)CC(C)(C)C2 was read as INS promoter act -5.
Screening Cc1cc(=O)oc2cc(OCC(=O)N3CCN(C(=O)c4ccco4)CC3)ccc12 returned INS promoter act 9.
`Cc1ccc(N2C(=O)CN(Cc3sccc3C)C2=S)cc1C` gave INS promoter act -3.
FC(F)(F)c1nc(-c2cccs2)ncc1-c1nnnn1-c1ccc(Cl)cc1 was read as INS promoter act 3.
O=C(COC(=O)Cc1ccsc1)NC1CCCCCC1 was read as INS promoter act -10.
For O=C(c1ccc(N2CCOCC2)cc1)c1cccs1 the results were INS promoter act 7.
CCOC(=O)c1oc2ccc(CNC(C)(C)C)c(Cl)c2c1C was read as INS promoter act 431*.
O=C(COc1ccc(S(=O)(=O)NC2CCCCC2)cc1Cl)NCc1ccc2c(c1)OCO2 was read as INS promoter act 100*.
`CCc1ccc(NC(=O)c2noc3c2CCC3)cc1` gave INS promoter act 8.
CN(C)/C=N/c1sc2c(c1C#N)CC(C)(C)NC2(C)C was read as INS promoter act 271.
`CCN(CC)S(=O)(=O)c1ccc(NC2c3ncccc3C(=O)N2Cc2ccccc2)cc1` (configuration not stated) gave INS promoter act 7.
Cc1cc(=O)oc(C)c1C(=O)NCCCN1CCN(c2ccc(F)cc2)CC1 was read as INS promoter act 9.
For Cc1ccc(OCC(=O)Nc2ccc([N+](=O)[O-])cc2)cc1 the results were INS promoter act -8.
O=[N+]([O-])c1ccc2cn(-c3ccccc3)nc2c1 was read as INS promoter act 7.
O=C(c1ccc(-c2ccc([N+](=O)[O-])cc2)o1)N1CCCCC1 was read as INS promoter act -7.
O=C(CSc1nnc(-c2ccco2)n1-c1ccccc1)N1CCOCC1 was read as INS promoter act 3.
Screening O=C(CN1CCOCC1)Nc1ccc(S(=O)(=O)NC2CCCCC2)cc1 returned INS promoter act 200*.
Screening O=C(O)c1cc(S(=O)(=O)Nc2ccc3c(c2)OCCO3)c(Cl)cc1Cl returned INS promoter act 150*.
CCCN1C(=O)c2cccc3c(N4CCCCC4)ccc(c23)C1=O was read as INS promoter act 245*.
Screening CN(C)c1ccc(/C=C2\CCC/C(=C\c3ccccc3)C2=O)cc1 returned INS promoter act 120.
`CC(C)(C)NC(=O)CSc1nnc(-c2ccncc2)o1` gave INS promoter act 192.
Nc1nn(-c2ccccc2)nc1C(=O)OCc1ccccc1F was read as INS promoter act 8.
Screening Cc1cccc2cncc(OCc3nnc(SC(F)F)n3C)c12 returned INS promoter act 7.
Screening O=C(Nc1ccc(Cl)cn1)C1COc2ccccc2O1 (configuration not stated) returned INS promoter act -7.
For CCN(CC)c1nc(OCCNC(=O)Nc2ccccc2)nc(N(CC)CC)n1 the results were INS promoter act -71.
Screening COP(C)(=O)c1c(C)nn(-c2ccccc2)c1C (configuration not stated) returned INS promoter act 84*.
`O=C(NCC1CCCO1)NC1CCCCC1` (configuration not stated) gave INS promoter act -7.
For COC(=O)CN(c1ccccc1F)S(=O)(=O)c1ccc(C)cc1 the results were INS promoter act -7.
For CCn1cc(C(=O)N2CCN(c3ccccn3)CC2)c(=O)c2cc(S(=O)(=O)N(C)C3CCCCC3)ccc21 the results were INS promoter act 7.
COc1ccc(C(=O)N/N=C/c2ccc(OC)c(OS(=O)(=O)c3ccccc3)c2)cc1 was read as INS promoter act -5.
For c1ccc(CN2CCOCC2)cc1 the results were INS promoter act -9.
CC(C)=NNC(=O)CN1C(=O)NC2NC(=O)NC21 (configuration not stated) was read as INS promoter act 3.
`CCOc1ccccc1NC1=C(Cl)C(=O)N(c2ccc(OC)cc2)C1=O` gave INS promoter act 3.
For Cc1cc(NC(=O)CCC(=O)N(c2ccccc2)C(C(=O)NC2CCCC2)c2cccs2)no1 (configuration not stated) the results were INS promoter act 118.
`CCC(=O)Nc1ccc(S(=O)(=O)Nc2cccc(C)c2)cc1OC` gave INS promoter act 3.
For CC(C)Oc1ccc(C(=O)NC2(C(F)(F)F)N=C3SCCN3C2=O)cc1 (configuration not stated) the results were INS promoter act 8.
`O=C(CN1C(=O)S/C(=C/c2cccnc2)C1=O)N1CCOCC1` gave INS promoter act -71.
For COCCn1c(SCc2ccccc2F)nc2ccccc2c1=O the results were INS promoter act -9.
For O=C(CSCc1cccc(Cl)c1)Nc1ccccc1-c1ccccc1 the results were INS promoter act 8.
`CCOC(=O)C1C(=O)CC(C)(O)C(C(=O)OCC)C1c1ccc(C)s1` (configuration not stated) gave INS promoter act 8.
`CCC(=O)Nc1ccc(Cl)c(NC(=O)c2ccc(Br)o2)c1` gave INS promoter act 334.
For Cc1ccc(NC(=O)CSc2nn(-c3ccccc3)c(=S)s2)cc1S(=O)(=O)N(C)C the results were INS promoter act 5.
Screening COc1ccc(/C=C2/C(=O)N=C(N)N2C)cc1OC returned INS promoter act 252*.
For CSc1nc(NC(C)=O)nc(C)c1Br the results were INS promoter act -14.
`COc1ccc(C2CC(=O)c3sc(NC(C)=O)nc3C2)cc1` (configuration not stated) gave INS promoter act 0.
COc1ccc(OCC(O)CN2C(=O)NC(C)(C)C2=O)cc1 (configuration not stated) was read as INS promoter act -40.
`N#CC1=C(N)OC2=C(C(=O)CCC2)C1Cc1ccccc1` (configuration not stated) gave INS promoter act -3.
Screening O=C(Nc1ccsc1C(=O)N1CCCC1)c1ccccc1 returned INS promoter act -91.
For CCN(CC)CCOc1ccc(/C(=C(/Cl)c2ccccc2)c2ccccc2)cc1 the results were INS promoter act 280*.
Screening Cn1c(CNC(=O)c2ccc(Cl)c(Cl)c2)nnc1SCC(=O)Nc1sc2c(c1C#N)CCCC2 returned INS promoter act -7.
`Cc1ccc(Cl)cc1NC(=O)CC(O)(C(F)(F)F)C(F)(F)F` gave INS promoter act 281.
